{"data": "Published values of several laboratories", "effect on": "cell growth or viability", "note": "Each line is one published result; the experiments were not run side by side."}
{"SMILES": "COc1ccccc1CNC[C@@](C)(O)[C@@H]1CC[C@@H](C)C[C@H]1OCc1ccccc1", "cell line": "MCF7", "test": "MTT", "setting": "10 µM, 72 h", "quantity": "inhibition", "value": "46.9%"}
{"SMILES": "CC(=O)c1nn(-c2ccc(C)cc2)/c(=N/N=C(\\C)c2ccc(NC(=O)c3ccccc3)cc2)s1", "cell line": "MCF7", "test": "MTT", "setting": "10 µM", "quantity": "viability", "value": "6.47%"}
{"SMILES": "C[C@@H]1CC[C@@H]([C@@](O)(CNCc2ccccc2)COCc2ccccc2)[C@H](OCc2ccccc2)C1", "cell line": "MCF7", "test": "MTT", "setting": "30 µM, 72 h", "quantity": "inhibition", "value": "96.4%"}
{"SMILES": "CCOC(=O)c1nn(-c2cccc(Cl)c2)/c(=N/N=C(\\C)c2ccc(NC(=O)c3ccc(Cl)cc3)cc2)s1", "cell line": "MCF7", "test": "MTT", "setting": "78 nM", "quantity": "viability", "value": "73.5%"}
{"SMILES": "C=CC(=O)NC1CCN(c2ncc3ncnc(Nc4ccc(Oc5ccc6c(c5)ncn6C)c(C)c4)c3n2)CC1", "cell line": "SNU-398", "quantity": "EC50", "value": "0.0365 µM"}
{"SMILES": "O=C(Nc1ccccc1)Nc1ccc(Oc2nnc(-c3ccc(Cl)cc3)c3ccccc23)cc1", "cell line": "MCF7", "test": "MTT", "setting": "0.625 µM", "quantity": "cell death", "value": "95.4%"}
{"SMILES": "C=C(COCc1ccc(OC)cc1)[C@@H]1CC[C@@H](C)C[C@H]1OCc1ccc(OC)cc1", "cell line": "MCF7", "test": "MTT", "setting": "30 µM, 72 h", "quantity": "inhibition", "value": "24%"}
{"SMILES": "CC(=O)Nc1ccc(Oc2nnc(-c3ccc(Cl)cc3)c3ccccc23)cc1", "cell line": "MCF7", "test": "MTT", "setting": "1.25 µM", "quantity": "cell death", "value": "93.9%"}
{"SMILES": "Cc1c(C(=O)O)ccc2c3n(nc12)[C@@H]1[C@H](C3)N(CC2CC2)[C@@]2(C(=O)Nc3cc(Cl)ccc32)[C@H]1c1cccc(Cl)c1F", "cell line": "SJSA-1", "test": "ATP luminescence", "quantity": "IC50", "value": "0.012 µM"}
